Screening results: PubChem, several laboratories
D1 allo mod: allosteric modulators of human D1 dopamine receptor; HEK293 D1, CRE-luciferase, dopamine EC30 potentiation; actives deviate in either direction; B-score at 10 µM; hit rate 5.9% among 58,000; AID 641;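 active = luminescence count or its row- and column-corrected plate score outside the 99.7% band of the plate's sample wells, on either side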
Target sequence (P21728 whole entry, looked up): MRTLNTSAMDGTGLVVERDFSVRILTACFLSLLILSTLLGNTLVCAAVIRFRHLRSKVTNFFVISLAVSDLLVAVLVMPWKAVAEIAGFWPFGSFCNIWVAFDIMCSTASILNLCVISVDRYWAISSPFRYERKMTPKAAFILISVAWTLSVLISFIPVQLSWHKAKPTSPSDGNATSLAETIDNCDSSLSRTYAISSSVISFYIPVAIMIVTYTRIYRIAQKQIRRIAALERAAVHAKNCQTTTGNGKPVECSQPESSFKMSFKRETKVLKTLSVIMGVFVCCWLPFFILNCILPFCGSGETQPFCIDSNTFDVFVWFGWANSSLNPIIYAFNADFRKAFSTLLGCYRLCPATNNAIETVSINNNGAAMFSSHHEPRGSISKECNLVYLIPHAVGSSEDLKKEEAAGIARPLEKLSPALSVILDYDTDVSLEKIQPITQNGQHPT
AP ELISA ortho: alternative pathway complement inhibition, orthogonal assay; Human serum alternative complement pathway, LPS-coated ELISA, C3 deposition; tested in compound mixtures; inhibition, % at 5 µM; hit rate 0.08% among 62,000;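 active = inhibition above 30% in each of the two pooled mixtures holding the compound, so the lower value exceeds 30%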;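 also: 0% = serum in Mg-EGTA without compound and 100% = EDTA serum blank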
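Medium: diluted human serum in Mg2+-EGTA GVB++. Assay system: human serum complement alternative pathway, C3 deposition onto LPS. Also added: Plate-bound LPS. Technique: Anti-C3 ELISA, OD 450 nm. Measure: percent inhibition. Incubation: 1 h at 37 °C. Dosing: 5 µM each compound, pools of ten, 50 µM per pool.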
HEK293 NFkB inh: lowers PMA/ionomycin-induced NF-kB signal in HEK293 cells; inhibition, % at 3 µM; hit rate 0.21% among 62,000; HEK-293 NF-kB luciferase reporter, luminescence;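 active = inhibition above the mean of all tested compounds plus 3 SD, cut at about 40% in these data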;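 also: 0% = stimulated DMSO wells and 100% = 10 µM reference inhibitor 5653914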
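Reagent: PMA plus ionomycin mix as NF-kB-activating stimulus. Assay system: NF-kB luciferase reporter HEK-293 cells. Technique: luminescence from luciferase substrate reagent. Incubation: 1 h compound pre-incubation, 16 h PMA/ionomycin at 37 °C. Benchmarks: DMSO only as uninhibited control, 10 µM reference inhibitor as full inhibition. Repeats: tested once.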
DAT uptake mod: human DAT dopamine uptake with cocaine, either direction; Q01959; LLC-PK1 hDAT cells, [14C]-dopamine uptake with cocaine IC80; actives deviate in either direction; B-score at 10 µM; hit rate 1.3% among 110,000; AID 449768;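 active = Z score or B-score, a plate-position-corrected score, falls beyond the plate's 99.7% confidence bounds, in either direction; inactive = both scores lie inside the 99.7% bounds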;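 also: scored against the spread of the other compound wells on the same plate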
E coli RNAP: blocks E. coli RNA polymerase transcription | P0A8V2 | fluorescence transcription assay | inhibition, %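 (tested at 10 µM)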 | hit rate 0.2% among 62,000; in the data active = inhibition above about 20%;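 also: 0% = enzyme without compound and 100% = no enzyme blank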
* = called active by the depositor; · = no result shown. Many of the other results were omitted from the sample, so hits are more common in it than they were.

SMILES	D1 allo mod	AP ELISA ortho	HEK293 NFkB inh	DAT uptake mod	E coli RNAP
NC(=O)C1CCN(C(=O)CN(c2cccc(C(F)(F)F)c2)S(=O)(=O)c2ccccc2)CC1	-2.3*	0	14	-0.096	8
CCOC(=O)CNC(=O)c1sc2ncnc(N3CCc4ccccc4C3)c2c1C	·	·	·	0.67	·
CCc1cc2c(=O)c(-c3ccc4c(c3)OCCO4)coc2cc1OC(=O)c1ccco1	-2.9*	1	16	1.4	4
CC1(c2nnc(-c3ccccc3)o2)CC(c2ccc([N+](=O)[O-])cc2)=NO1 (stereo unspecified)	·	·	·	-0.8	·
CC(=O)c1cccc(NC(=O)Nc2c(C)nn(C)c2C)c1	2.1	7	1	2.1*	4
CCn1c(C)nc2cc(-c3nc4n(n3)Cc3ccccc3-4)ccc21	·	24	93*	0.37	11
CCOC(=O)[C@@H]1[C@H]2COc3ccccc3[C@@H]2N2C(=O)N(c3ccc(F)cc3)C(=O)[C@]12C	·	·	·	0.028	·
CC(CCc1ccco1)NC(=O)Nc1cccc(F)c1 (stereo unspecified)	-0.26	-9	-3	-2.6*	8
O=C1c2cccnc2C(=O)N1C1CCCCC1	0.77	5	-9	0.53	-3
CCCCC(=O)Nc1ccc(NC(=O)CCCC)nc1	·	69*	0	-0.71	4
CCOC(=O)N1CCC(Nc2ccc3nnc(-c4ccccc4)n3n2)CC1	-3*	21	3	2.2	-2
Cc1cccc(C)c1OCc1nnc2c3cnn(C)c3ncn12	0.4	-12	10	0.87	8
CCOc1ccccc1C(=O)N(Cc1ccccc1)Cc1cc2cc3c(cc2[nH]c1=O)OCCO3	·	·	·	-0.3	·
Nc1nnnn1CC(=O)OCc1cccc(Br)c1	·	·	·	-1.2	7
Cc1ccc(-c2noc(CSc3nnc(CCc4ccccc4)n3-c3ccccc3)n2)cc1	·	·	·	0.099	·
CCOC(=O)c1cccc(NC(=O)c2c(NCc3ccccc3)[nH]c(=O)[nH]c2=O)c1	·	·	·	-0.3	·
CN(Cc1ccccc1)c1nc(N)c([N+](=O)[O-])c(Nc2cccc(F)c2)n1	·	·	·	0.66	·
CC(O)(CS(=O)(=O)Cc1ccccc1)C(=O)Nc1cccc(C(F)(F)F)c1 (stereo unspecified)	·	·	·	-2.8*	·
Cc1cc(C(=O)CSc2nnc(-c3cccc(F)c3)n2N)c(C)n1Cc1ccc2c(c1)OCO2	-7.8*	6	16	-0.4	3
NC(=O)C1CCN(c2nc(C3CC3)nc3c2nnn3Cc2ccccc2Cl)CC1	·	3	16	-0.078	4
Cc1nnc2c3ccccc3c(-c3ccccc3)nn12	15*	-4	19	1.4	7
N#Cc1ccc(-c2ccco2)nc1SCC(=O)c1ccc(Cl)cc1	0.36	·	·	-0.35	21*
COc1ccc(OC)c(NC(=O)COc2ccc(S(=O)(=O)NC(C)C)cc2)c1	-0.25	0	9	0.56	21*
CCCNC(=O)C1CCN(S(=O)(=O)c2ccc(Br)cc2)CC1	0.28	2	6	0.32	0
Cc1cccc(-n2ncc3c(NCc4cccnc4)ncnc32)c1	-5.1*	13	-6	-0.028	3
SMILES	D1 allo mod	AP ELISA ortho	HEK293 NFkB inh	DAT uptake mod	E coli RNAP
Cc1sc2ncnc(SCC(=O)NC3CC3)c2c1C	·	·	·	0.37	·
O=C1c2ccccc2S(=O)(=O)c2cc(C(=O)N3CCN(c4ccc(Cl)cn4)CC3)ccc21	·	·	·	1.1	·
Cc1ccc(NC(=O)Cn2cnc3c(cnn3C(C)(C)C)c2=O)cc1	·	14	-5	1.1	22*
O=c1[nH]c(Nc2nc3ccccc3o2)nc2c1CCCC2	-6.4*	-4	-53	0.6	5
CCOC(=O)c1ccc(NC(=O)c2c(N)n(Cc3ccccc3)c(=O)[nH]c2=O)cc1	·	·	·	-0.83	·
COc1cc(C(CC(=O)N2CCCC2)c2c(OC)cc(OC)c3c(-c4ccccc4)cc(=O)oc23)cc(OC)c1OC (stereo unspecified)	·	·	·	2.7*	·
CC1(C)OC(=O)C(=CNc2ccccc2)C(=O)O1	-0.44	7	-4	0.033	4
O=C(O)CCC(=O)N1CCN(c2nc(-c3ccccc3Cl)c3cc(Br)ccc3n2)CC1	·	·	·	3*	·
Cc1cccc(OCCOc2ccc(/C=N/NC(=O)Cc3nnc(N)s3)cc2)c1	·	·	·	0.011	·
CN(C)c1ccc(C=Nc2cnn(C)c2C(N)=O)cc1	·	·	·	1.8*	-1
CCCCN1C2=NCCCN2c2cc(C)c(C)cc21	-3.4*	5	-21	·	8
C=CCn1c(SCc2nc3ccccc3c(=O)[nH]2)nnc1-c1cc2cc(Cl)ccc2o1	0.64	-3	10	0.96	7
COc1cccc(/C=N/NC(=O)CO/N=C(\C)c2cccs2)c1OC	·	·	·	3.2*	·
CCN(CC)CCNC(=O)c1ccc2c(=O)n(CCc3ccccc3)c(=O)[nH]c2c1	-3.1*	6	6	1.2	-1
O=C(CNS(=O)(=O)c1cccs1)N1CCN(c2ccccn2)CC1	-0.83	1	16	-1.3	-5
Cc1ccc(NC(=O)CSc2nc3nc(C)cc(C)c3c(=O)[nH]2)cc1	3.9*	9	-8	0.23	1
CCCCNC(=O)c1onc(CSc2ccc(C(C)C)cc2)c1C(=O)O	·	·	·	-0.25	·
CN(C)C=Nc1ncc2c3ccccc3n(CCN(C)C)c2c1C#N	-0.59	13	25	2.9*	2
COc1ccc(N(CC(=O)O)S(=O)(=O)c2ccc(OC)c(OC)c2)cc1	-1.2	13	·	-0.41	9
NC(=O)CC(NC(=O)Cc1cccc2ccccc12)c1ccc(NCCc2ccccc2F)c([N+](=O)[O-])c1 (stereo unspecified)	·	·	·	-0.058	·
CCn1c(=O)cc(SCC(=O)NCCCN2CCN(c3ccccc3F)CC2)c2ccccc21	-3.5*	23	20	0.28	13
CN(C(=O)c1ccc2c(=O)n3c(nc2c1)CCCCC3)c1ccccc1	-0.69	20	13	-0.56	9
CCCCOc1ccc(C(=O)N2CC(C)OC(C)C2)cc1 (stereo unspecified)	·	·	·	0.41	·
CC(NC(=O)CCC1COc2ccccc2O1)c1ccccc1 (stereo unspecified)	·	·	·	-0.12	·
CC1=CC(C)(C)Nc2ccc(OC(=O)c3cccnc3)cc21	-0.55	27	44*	0.4	4
SMILES	D1 allo mod	AP ELISA ortho	HEK293 NFkB inh	DAT uptake mod	E coli RNAP
C#CCNC(=O)C1=C[C@H](c2ccc3c(c2)OCO3)[C@@H](CCCO)[C@H](OCC)O1	·	·	·	-0.61	·
Cc1nc(NC(=O)c2ccccc2)sc1C1(C)CC(c2c(Cl)cccc2Cl)=NO1 (stereo unspecified)	·	·	·	0.78	·
O=C(NC1CCC(NC(=O)C(F)(F)C(F)F)CC1)C(F)(F)C(F)F (stereo unspecified)	-3.2*	3	15	0.48	8
COc1ccc(N2CCN(C(=O)NC34CC5CC(CC(C5)C3)C4)CC2)cc1	·	·	·	-7.6*	·
O=C(O)C1Nc2ccc(C(F)(F)F)cc2C2OCCC12 (stereo unspecified)	·	·	·	-0.31	·
COc1ccc(/C=C2/SC(=O)N(NS(=O)(=O)c3ccccc3)C2=S)cc1OC	·	·	·	-0.4	·
